Test results as given in ChEMBL document CHEMBL5131497, “Design, Synthesis, and Characterization of TNP-2198, a Dual-Targeted Rifamycin-Nitroimidazole Conjugate with Potent Activity against Microaerophilic and Anaerobic Bacterial Pathogens” (J Med Chem, 2022).
Converted amounts (≈) assume the structure as drawn.

Tests used:
Clostridioides difficile [1] = experiment: Antibacterial activity against Clostridioides difficile clinical isolate China; type: functional
Helicobacter pylori [2] = experiment: Antibacterial activity against Helicobacter pylori clinical isolate USA; type: functional
Clostridioides difficile [3] = experiment: Antibacterial activity against Clostridioides difficile ATCC 9689; type: functional
Helicobacter pylori [4] = experiment: Antibacterial activity against metronidazole-resistant Helicobacter pylori CB1573 harboring rdxAR16S mutant measured after 5 days by agar dilution method; type: functional; conditions: CB1573, 120 h, time 5 day
In short: (§1)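 Agar dilution per CLSI. Wild-type ATCC 700392 (CB1531) and its derivatives carry defined resistance determinants. Drugs, alone or in 1:1 molar mixtures, were diluted 2-fold from 100× stocks into Mueller–Hinton agar with aged (≥2 weeks) sheep blood (5% v/v). MIC read after 5 days at 35 °C under microaerobic conditions from a campylobacter gas-generating system.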

Helicobacter pylori [5] = experiment: Antibacterial activity against rifampicin-resistant Helicobacter pylori CB1614 harboring rpoBL525I/D530N mutant measured after 5 days by agar dilution method; type: functional; conditions: CB1614, 120 h, time 5 day; in short: as §1
Bifidobacterium longum = experiment: Antibacterial activity against Bifidobacterium longum ATCC 15707; type: functional
Clostridium sporogenes = experiment: Antibacterial activity against Clostridium sporogenes ATCC 19404; type: functional
Fusobacterium nucleatum = experiment: Antibacterial activity against Fusobacterium nucleatum ATCC 25586; type: functional
Gardnerella vaginalis [6] = experiment: Antibacterial activity against Gardnerella vaginalis ATCC 49145; type: functional
Prevotella bivia [7] = experiment: Antibacterial activity against Prevotella bivia ATCC 29303/MMX 5718; type: functional
Prevotella bivia [8] = experiment: Antibacterial activity against metronidazole-resistant Prevotella bivia MMX 3454; type: functional
Veillonella parvula = experiment: Antibacterial activity against Veillonella parvula ATCC 17745 MMX 1272; type: functional
[9] = Half life in C57BL/6 mouse at 20 mg/kg, po; type: ADME, organism-based; conditions: in vivo
In short: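 Single-dose PK of TNP-2198 was run in C57BL/6 mice (IV 5 mg/kg; PO 20 mg/kg) and beagle dogs (IV 5 mg/kg; PO 25 mg/kg). Terminal half-life (h) was derived from plasma profiles, together with Tmax, Vdss, CL, AUC and oral bioavailability.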

[10] = AUC in C57BL/6 mouse at 20 mg/kg, po; type: ADME, organism-based; set-up: dose 20 mg/kg, route po; conditions: in vivo
In short: (§2)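 Plasma PK after single intravenous or oral dosing. Mice C57BL/6 at 5 mg/kg IV or 20 mg/kg PO; Sprague–Dawley rats at 10 mg/kg IV or 50 mg/kg PO; beagle dogs at 5 mg/kg IV or 25 mg/kg PO. AUC reported in ng·h/mL. Clearance from the IV arms in mL/min·kg.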

[11] = Oral bioavailability in C57BL/6 mouse at 20 mg/kg; type: ADME, organism-based; conditions: in vivo
[12] = Tmax in Sprague-Dawley rat at 50 mg/kg, po; type: ADME, organism-based; conditions: in vivo
[13] = Half life in Sprague-Dawley rat at 50 mg/kg, po; type: ADME, organism-based; conditions: in vivo
[14] = Tmax in Beagle dog at 25 mg/kg, po; type: ADME, organism-based, Canis lupus familiaris; conditions: in vivo
[15] = AUC in Beagle dog at 5 mg/kg, iv; type: ADME, organism-based, Canis lupus familiaris; set-up: dose 5 mg/kg, route iv; conditions: in vivo; in short: as §2
[16] = Drug distribution in Sprague-Dawley rat brain measured at 2 hrs; type: ADME, tissue-based; conditions: read-out: Ct
In short: (§3)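 Sprague–Dawley rats were dosed with TNP-2198. Concentrations were measured in plasma (ng/mL) and in tissues or contents (ng/g) at 0.5, 2, 6, 12 and 24 h after dosing. Values below the limit of quantification are reported as BLOQ.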

[17] = Drug distribution in Sprague-Dawley rat ascites fluid measured at 2 hrs; type: ADME, tissue-based, Ascitic fluid; conditions: read-out: Ct; in short: as §3
[18] = Drug distribution in Sprague-Dawley rat ascites fluid measured at 6 hrs; type: ADME, tissue-based, Ascitic fluid; conditions: read-out: Ct; in short: as §3
[19] = Drug distribution in Sprague-Dawley rat ascites fluid measured at 24 hrs; type: ADME, tissue-based, Ascitic fluid; conditions: in vivo, BLD = below limit of detection; in short: as §3
[20] = Drug distribution in Sprague-Dawley rat gums measured at 2 hrs; type: ADME, tissue-based, Gingiva; conditions: read-out: Ct; in short: as §3
[21] = Drug distribution in Sprague-Dawley rat stomach content measured at 12 hrs; type: ADME, tissue-based; conditions: read-out: Ct; in short: as §3
[22] = Drug distribution in Sprague-Dawley rat stomach tissue measured at 12 hrs; type: ADME, tissue-based; conditions: read-out: Ct; in short: as §3
[23] = Drug distribution in Sprague-Dawley rat stomach tissue measured at 24 hrs; type: ADME, tissue-based; conditions: read-out: Ct; in short: as §3
[24] = Drug distribution in Sprague-Dawley rat large intestine content measured at 6 hrs; type: ADME, tissue-based; conditions: read-out: Ct; in short: as §3
[25] = Drug distribution in Sprague-Dawley rat large intestine tissue measured at 2 hrs; type: ADME, tissue-based; conditions: read-out: Ct; in short: as §3
[26] = Drug distribution in Sprague-Dawley rat large intestine tissue measured at 12 hrs; type: ADME, tissue-based; conditions: read-out: Ct; in short: as §3
[27] = Drug distribution in Sprague-Dawley rat large intestine tissue measured at 24 hrs; type: ADME, tissue-based; conditions: read-out: Ct; in short: as §3
Helicobacter pylori [28] = experiment: Resistance development in Helicobacter pylori MMX 3719 assessed as spontaneous resistance frequency using at 1.90 x 10^8 CFU inoculum at 1 ug/ml; type: functional; conditions: dose 1 µg/ml
In short: (§4)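 H. pylori MMX 3719 exposed to 0.5, 1, 2 and 4 µg/mL drug with an inoculum of 1.90×10^8 CFU at each level. Two independent tests were run, and resistant colonies were counted and averaged. A spontaneous resistance frequency was reported for each concentration, and the MPC was taken across the concentrations tested.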

Helicobacter pylori [29] = experiment: Resistance development in Helicobacter pylori MMX 3719 assessed as spontaneous resistance frequency using at 1.90 x 10^8 CFU inoculum at 4 ug/ml; type: functional; conditions: dose 4 µg/ml; in short: as §4
Clostridioides difficile [30] = experiment: Resistance development in Clostridioides difficile MMX 4381 assessed as spontaneous resistance frequency using at 1.23 x 10^9 CFU inoculum at 0.5 ug/ml; type: functional; conditions: dose 0.5 µg/ml
Gardnerella vaginalis [31] = experiment: Resistance development in Gardnerella vaginalis MMX 5973 assessed as spontaneous resistance frequency using at 4.50 x 10^8 CFU inoculum at 1 ug/ml; type: functional; conditions: dose 1 µg/ml
In short: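 Resistant colonies were counted at each drug concentration in two separate tests (test 1, test 2) and averaged. The spontaneous resistance frequency was taken from the mean colony count relative to the inoculum plated. Drug levels tested were 0.5, 1, 2 and 4 µg/mL, and a mutation prevention concentration (MPC) was also reported.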

Helicobacter pylori [32] = experiment: Resistance development in Helicobacter pylori MMX 3719 assessed as mutation prevention concentration using at 1.90 x 10^8 CFU inoculum; type: functional; conditions: dose 0.5 µg/ml; in short: as §4
Helicobacter pylori [33] = experiment: Antibacterial activity against Helicobacter pylori infected in C57/BL6 mouse assessed as bacterial load in stomach at 15 mg/kg administered twice daily via oral gavage starting from 7 days post inoculation and administered for 7 days (reference value: 5.25 log10CFU); type: functional; conditions: time 7 day
Helicobacter pylori [34] = experiment: Antibacterial activity against Helicobacter pylori infected in C57/BL6 mouse assessed as bacterial load in stomach at 5 mg/kg administered twice daily via oral gavage starting from 7 days post inoculation and administered for 7 days (reference value: 5.25 log10CFU); type: functional; conditions: time 7 day
Syrian golden hamster = experiment: Antibacterial activity against Clostridioides difficile UNT-103-1 infected in Syrian hamster assessed as survival at 15 to 45 mg/kg, po administered once a daily for 5 days after 18 hrs post 10 mg/kg clindamycin treatment and measured upto 21 days; type: functional, Mesocricetus auratus; conditions: dose 15-45 mg/kg, time <= 21 day
In short: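 Male Golden Syrian hamsters (80-90 g), housed singly, were gavaged with C. difficile UNT103-1 grown in sporulation medium broth and diluted to OD600 1 in prereduced broth. […] From 18 h later, drug or vehicle was given by oral gavage once daily for 5 days. Survival was recorded through day 21.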

CO[C@H]1/C=C/O[C@@]2(C)Oc3c(C)c(O)c4c(c3C2=O)C2=NC3(CCN(CCn5c([N+](=O)[O-])cnc5C)CC3)NC2=C(NC(=O)/C(C)=C\C=C\[C@H](C)[C@H](O)[C@@H](C)[C@@H](O)[C@@H](C)[C@H](OC(C)=O)[C@@H]1C)C4=O [RIFASUTENIZOL]
MIC (Clostridioides difficile [1]): ≤ 0.06 µg/mL | MIC90 (Clostridioides difficile [1]): 1 µg/mL (≈ 1.06 µM) | MIC (Helicobacter pylori [2]): ≤ 0.001 µg/mL | MIC90 (Helicobacter pylori [2]): 0.125 µg/mL (≈ 0.132 µM) | MIC (Clostridioides difficile [3]): 0.0002 µg/mL (≈ 0.000212 µM) | MIC (Helicobacter pylori [4]): ≤ 0.002 µg/mL | MIC (Helicobacter pylori [5]): 0.125 µg/mL (≈ 0.132 µM) | MIC (Bifidobacterium longum): 0.015 µg/mL (≈ 0.0159 µM) | MIC (Clostridium sporogenes): 0.015 µg/mL (≈ 0.0159 µM) | MIC (Fusobacterium nucleatum): 0.001 µg/mL (≈ 0.00106 µM) | MIC (Gardnerella vaginalis [6]): 0.004 µg/mL (≈ 0.00424 µM) | MIC (Prevotella bivia [7]): 0.015 µg/mL (≈ 0.0159 µM) | MIC (Prevotella bivia [8]): 0.015 µg/mL (≈ 0.0159 µM) | MIC (Veillonella parvula): 2 µg/mL (≈ 2.12 µM) | half-life [9]: 0.51 h | AUC [10]: 3040 ng·h/mL | bioavailability [11]: 20% | Tmax [12]: 1.8 h | half-life [13]: 0.94 h | Tmax [14]: 1.2 h | AUC [15]: 4530 ng·h/mL | concentration at 2 h [16]: 392 ng/g | concentration at 2 h [17]: 5270 ng/g | concentration at 6 h [18]: 3480 ng/g | Ct [19]: Bld | concentration at 2 h [20]: 6040 ng/g | concentration at 12 h [21]: 138 ng/g | concentration at 12 h [22]: 114 ng/g | concentration at 24 h [23]: 14.4 ng/g | concentration at 6 h [24]: 84300 ng/g | concentration at 2 h [25]: 8410 ng/g | concentration at 12 h [26]: 31.6 ng/g | concentration at 24 h [27]: 7.26 ng/g | Activity (Helicobacter pylori [28]): <5 10^-9No_unit | Activity (Helicobacter pylori [29]): <5 10^-9No_unit | Activity (Clostridioides difficile [30]): 8 10^-9No_unit | Activity (Gardnerella vaginalis [31]): <2 10^-9No_unit | Activity (Helicobacter pylori [32]): <=0.5 ug ml-1 | Activity (Helicobacter pylori [33]): 1.94 log10CFU | Activity (Helicobacter pylori [34]): 2.89 log10CFU | Activity (Syrian golden hamster): 100%
